Measurements of several laboratories.
Each line is one published result; the experiments were not run side by side.
Target: TGF-beta receptor type-2 (TGFBR2, Homo sapiens, UniProt P37173)

SMILES	read-out	action	technique	concentration	measurement	value
CC(C)(C)c1cc(C=C(C#N)C#N)cc(Br)c1O	enzyme activity	inhibitor	–	0.5 µM	remaining activity	93.8%
Cc1nn(C)cc1-c1nc2c(N3CCN(Cc4ccc(Cl)cc4)CC3)c(Cl)cnc2[nH]1	binding	–	competition with immobilised ligand	1 µM	remaining binding	100%
COc1ncccc1-c1cnn2ccc(N3CCN(C(=O)OC(C)C)CC3)nc12	binding	–	competition with immobilised ligand	1 µM	remaining binding	100%
N#CC1(c2ccccn2)CCN(Cc2cc(C(=O)O)c(=O)n3ccccc23)CC1	cell-free assay	–	competition with immobilised ligand	1 µM	remaining binding	93%
Nc1ncc(-c2nc(N3CCOCC3)nc(N3CCOCC3)n2)c(C(F)F)n1	cell-free assay	–	competition with immobilised ligand	10 µM	remaining binding	69%
O=c1[nH]c2ccccc2n1C1CCN(Cc2ccc(-c3[nH]c4cc5ncnc5cc4nc3-c3ccccc3)cc2)CC1	cell-free assay	–	–	0.5 µM	remaining signal	95.5%
Cn1cncc1[C@](O)(COc1ccc(C#N)cc1-c1ccc(OC(F)(F)F)cc1)c1ccc(C#N)cc1	cell-free assay	–	competition with immobilised ligand	1 µM	remaining binding	100%
COc1cc(Nc2ncc(F)c(Nc3ccc4c(n3)NC(=O)C(C)(C)O4)n2)cc(OC)c1OC	binding	–	–	10 µM	inhibition	75%
